Here are results for 2 compounds from ChEMBL document CHEMBL3576759, “Antineoplastic agents. 599. Total synthesis of dolastatin 16” (2015).

SMILES strings stand for the structures. Values after ≈ are worked out from the molar mass of the structure shown.

The test system of assay [1] is DU-145. Kind of assay: Growth inhibition of human DU145 cells using DMSO as solvent after 48 hrs by sulforhodamine B assay. The class given is functional. The essentials:
(§1)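 NCI-standard SRB protocol. Cells in RPMI1640 with 5% fetal bovine serum were seeded in 96-well plates and held 24 h before serial compound dilutions were added. After 48 h, cells were fixed with trichloroacetic acid, stained with sulforhodamine B and read by optical density. GI50 is the concentration giving 50% reduction in net protein increase.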
For orientation: The SRB assay estimates cell density from bound dye.

For assay [2], the system named is MCF7. Put plainly: Growth inhibition of human MCF7 cells using MeOH as solvent after 48 hrs by sulforhodamine B assay. The class given is functional. The settings on record: MCF7, 48 h. The essentials: as §1
In assay [3] the test system is NCI-H460. Put plainly: Growth inhibition of human NCI-H460 cells using MeOH as solvent after 48 hrs by sulforhodamine B assay. The class given is functional. The settings on record: NCI-H460, 48 h. The essentials: as §1
Assay [4] in a line: Growth inhibition of human BxPC3 cells using DMSO as solvent after 48 hrs by sulforhodamine B assay. The class given is functional, BXPC-3. The essentials: as §1
Assay [5] can be described thus: Growth inhibition of human KM20L2 cells using DMSO as solvent after 48 hrs by sulforhodamine B assay. The class given is functional, KM-20L2. The essentials: as §1
Assay [6] concerns DU-145. Put plainly: Growth inhibition of human DU145 cells using MeOH as solvent after 48 hrs by sulforhodamine B assay. The class given is functional. As to conditions: DU-145, 48 h. The essentials: as §1
Assay [7] has as its system NCI-H460. Kind of assay: Growth inhibition of human NCI-H460 cells using DMSO as solvent after 48 hrs by sulforhodamine B assay. The class given is functional. The essentials:
as §1

The subject of assay [8] is SF-268. Put plainly: Growth inhibition of human SF268 cells using DMSO as solvent after 48 hrs by sulforhodamine B assay. The class given is functional. The essentials: as §1
A short description of assay [9]: Growth inhibition of human KM20L2 cells using MeOH as solvent after 48 hrs by sulforhodamine B assay. The class given is functional. The settings on record: KM-20L2, 48 h. The essentials:
as §1

The test system of assay [10] is MCF7. Kind of assay: Growth inhibition of human MCF7 cells using DMSO as solvent after 48 hrs by sulforhodamine B assay. The class given is functional. The essentials:
as §1

The nature of assay [11]: Growth inhibition of human BxPC3 cells using MeOH as solvent after 48 hrs by sulforhodamine B assay. The settings on record: BXPC-3, 48 h. The class given is functional. The essentials:
as §1

Assay [12] deals with SF-268. Kind of assay: Growth inhibition of human SF268 cells using MeOH as solvent after 48 hrs by sulforhodamine B assay. The class given is functional. The settings on record: SF-268, 48 h. The essentials:
as §1

Usually GI50 stands for the concentration at which growth is held to half of that of the control. `CC(C)[C@H]1NC(=O)[C@@H]2CCCN2C(=O)[C@H]([C@H](C)Cc2ccccc2)NC(=O)[C@@H]2CCCN2C(=O)[C@@H](C(C)C)N(C)C(=O)[C@@H](C(C)C)OC(=O)[C@@H]2CCCN2C(=O)[C@H](C)OC(=O)[C@@H]1C` (stereo in doubt; 1): the GI50 (in the assay with DU-145 [1]; in the assay with MCF7 [2]; with NCI-H460 [3]; in assay [4]; in assay [5]; in the assay on DU-145 [6]) was greater than 10 µg/mL each time. The concentration for 50% growth inhibition (GI50) (in the assay on NCI-H460 [7]; in the assay with SF-268 [8]; in [9]; in the assay on MCF7 [10]; in [11]; in the assay with SF-268 [12]) was greater than 10 µg/mL in each case.
On to `CC(C)[C@H]1NC(=O)[C@@H]2CCCN2C(=O)[C@H]([C@H](C)Cc2ccccc2)NC(=O)[C@@H]2CCCN2C(=O)[C@@H](C(C)C)N(C)C(=O)[C@@H](C(C)C)OC(=O)[C@@H]2CCCN2C(=O)[C@H](C)OC(=O)[C@@H]1C` (stereo in doubt), for which the GI50 is 0.009 µg/mL (≈ 0.0102 µM) in the assay on DU-145 [1]; 0.05 µg/mL (≈ 0.0569 µM) in assay [4]; 0.013 µg/mL (≈ 0.0148 µM) in [5]; 0.27 µg/mL (≈ 0.307 µM) in the assay with NCI-H460 [7]; 0.016 µg/mL (≈ 0.0182 µM) in the assay with SF-268 [8]; 0.027 µg/mL (≈ 0.0307 µM) in the assay on MCF7 [10].
